Assay results published in article PMC11227858 (Drug Design, Development and Therapy, 2024).
Entries after “also recorded” stand apart in the source; their conditions may differ.

Tests used:
[1] = assay type: in vivo, human
Safety evaluation = assay type: in vivo, human
Outline: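 Adults with chronic musculoskeletal non-cancer pain received one 2-min IV injection in a single-centre, open-label, ascending-dose design, with a 2-person 0.75 mg pretest. Monitoring covered vital signs to 72 h, SpO2 to 8 h, Holter from −30 min to 24 h, ECG at 48/72 h, 72 h labs, and injection-site checks to 6 h. AEs were graded by system/severity and drug relation; groups compared by Fisher's exact or chi-square.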

Structure (SMILES): COc1ccsc1CNCC[C@@]1(c2ccccn2)CCOC2(CCCC2)C1 [Oliceridine, [(3-methoxythiophen-2-yl)methyl]({2-[(9R)-9-(pyridin-2-yl)-6-oxaspiro-[4.5]decan-9-yl]ethyl})amine]
- Participants achieving Cmax approximately 2 minutes post-administration ([1]; 0.75 mg group (11 of 12)): 91.7%
- Participants reaching Cmax around 5 minutes ([1]; 0.75 mg group (one participant)): 8.3%
- Participants attaining peak concentration at about 2 min ([1]; 1.5 mg group (9 of 10)): 90%
- Participants attaining peak concentration at about 3 min ([1]; 1.5 mg group (one participant, intravenous line blockage)): 10%
- Participants attaining peak at around 10 min ([1]; 3.0 mg group (1 participant)): 10%
- Participants attaining peak at about 2 min ([1]; 3.0 mg group (4 of 10)): 40%
- Participants attaining peak at approximately 5 min ([1]; 3.0 mg group (5 participants)): 50%
- Tmax ([1]; human, plasma, iv): 2.04 to 4.98 min
- half-life ([1]; human, plasma, iv): 111 to 125 min
- Safety and tolerability (Safety evaluation; Chinese patients with chronic non-cancer pain, 0.75 mg to 3.0 mg): safe and well tolerated
- TEAEs leading to discontinuation of the study (Safety evaluation; all doses): none of the TEAEs led to discontinuation of the study
- Severe TEAEs (Safety evaluation; all doses, 32 participants): no reports of severe TEAEs
- Serious adverse events (SAEs) (Safety evaluation; single IV dose 0.75-3.0 mg, 32 participants): no serious adverse events were observed; also recorded: No SAEs were reported
